The results in this text go back to ChEMBL document CHEMBL3817744, “5'-Substituted Amiloride Derivatives as Allosteric Modulators Binding in the Sodium Ion Pocket of the Adenosine A2A Receptor” (J Med Chem, 2016).

In assay [1] the target is T1, Adenosine receptor A2a (Homo sapiens, UniProt P29274). In words: Displacement of [3H]ZM-241,385 from human N-terminal FLAG-tagged adenosine A2A receptor expressed in HEK293 cell membrane assessed as radioligand binding at 10 uM by microbeta scintillation counting method relative to control. It is filed as cell membranes. The method, boiled down: (§1)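 Membranes from HEK293 cells stably expressing hA2AAR-WT (15 µg protein) or transiently expressing W246A mutant (4 µg; harvested 48 h post-transfection), ADA-treated. Incubated 2 h at 25 °C in 50 mM Tris-HCl pH 7.4 with 2.5 nM [3H]ZM-241,385 ± 10 µM test compound; filtration, scintillation counting. 100% = no compound; 0% = nonspecific (100 µM NECA for WT, 10 µM ZM-241,385 for mutant). Means of ≥3 independent assays in duplicate.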
Background: In a radioligand displacement assay an active substance lowers the binding of a labelled ligand.

In assay [2] the test system is Adenosine A2 receptor (Homo sapiens), P29275+P29274 [W246A]. The experiment in a line: Displacement of [3H]ZM-241,385 from human N-terminal FLAG-tagged adenosine A2A receptor W246A 6.48 mutant expressed in HEK293 cell membrane assessed as radioligand binding at 10 uM by microbeta scintillation counting method relative to control. Type of assay: cell membranes. The method, boiled down:
as §1

The target of assay [3] is T1, Adenosine receptor A2a. In words: Displacement of [3H]ZM-241,385 from human N-terminal FLAG-tagged adenosine A2A receptor expressed in HEK293 cell membrane assessed as radioligand residence time at 100 uM by microbeta scintillation counting method. It is filed as cell membranes. A digest of the protocol: (§2)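 Dissociation assay on HEK293 membranes (WT stable, 15 µg; W246A transient, 4 µg). Preequilibration with 2.5 nM [3H]ZM-241,385 for 1 h at 4 °C. Dissociation started with 100 µM NECA ± 100 µM compound (WT, times over 180 min) or 10 µM ZM-241,385 ± 10 µM compound (mutant, over 30 min). Filtration, scintillation counting. One-phase dissociation fit gave residence time versus control. ≥3 assays in duplicate.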

The subject of a further assay is HEK293. In words: Ratio of IC50 for human N-terminal FLAG-tagged adenosine A2A receptor expressed in HEK293 cell membrane to IC50 for human N-terminal FLAG-tagged adenosine A2A receptor W246A 6.48 mutant expressed in HEK293 cell membrane. It is filed as cell-based. The method, boiled down:
(§3)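 Competition binding to ADA-treated HEK293 membranes, WT receptor stably expressed (15 µg protein) or W246A mutant transiently expressed (4 µg). 2.5 nM [3H]ZM-241,385 with increasing compound concentrations, 2 h at 25 °C in 50 mM Tris-HCl pH 7.4. Filtration and scintillation counting. IC50 from a one-site fit. Nonspecific binding: 100 µM NECA (WT) or 10 µM ZM-241,385 (mutant). ≥3 independent assays in duplicate. Fold change = WT IC50 / mutant IC50.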

Assay [4] relates to Adenosine A2 receptor (Homo sapiens), P29275+P29274 [W246A]. The experiment in a line: Displacement of [3H]ZM-241,385 from human N-terminal FLAG-tagged adenosine A2A receptor W246A 6.48 mutant expressed in HEK293 cell membrane assessed as decrease in radioligand residence time at 10 uM by microbeta scintillation counting method relative to control. It is filed as cell membranes. A digest of the protocol:
as §2

In assay [5] the target is T1, Adenosine receptor A2a. The experiment in a line: Displacement of [3H]ZM-241,385 from human N-terminal FLAG-tagged adenosine A2A receptor expressed in HEK293 cell membrane by microbeta scintillation counting method. It is filed as cell membranes. A digest of the protocol: as §3
The test system of assay [6] is Adenosine A2 receptor (Homo sapiens), P29275+P29274 [W246A]. The experiment in a line: Displacement of [3H]ZM-241,385 from human N-terminal FLAG-tagged adenosine A2A receptor W246A 6.48 mutant expressed in HEK293 cell membrane assessed as radioligand residence time at 10 uM by microbeta scintillation counting method. Type of assay: cell membranes. A digest of the protocol: as §2

Another assay addresses Adenosine A2 receptor (Homo sapiens, UniProt P29275+P29274, W246A). In words: Displacement of [3H]ZM-241,385 from human N-terminal FLAG-tagged adenosine A2A receptor W246A 6.48 mutant expressed in HEK293 cell membrane by microbeta scintillation counting method. Type of assay: cell membranes. The method, boiled down: as §3
Assay [7] deals with T1, Adenosine receptor A2a. The experiment in a line: Displacement of [3H]ZM-241,385 from human N-terminal FLAG-tagged adenosine A2A receptor expressed in HEK293 cell membrane assessed as decrease in radioligand residence time at 100 uM by microbeta scintillation counting method relative to control. Type of assay: cell membranes. A digest of the protocol:
as §2

T1 sequence (P29274 whole entry): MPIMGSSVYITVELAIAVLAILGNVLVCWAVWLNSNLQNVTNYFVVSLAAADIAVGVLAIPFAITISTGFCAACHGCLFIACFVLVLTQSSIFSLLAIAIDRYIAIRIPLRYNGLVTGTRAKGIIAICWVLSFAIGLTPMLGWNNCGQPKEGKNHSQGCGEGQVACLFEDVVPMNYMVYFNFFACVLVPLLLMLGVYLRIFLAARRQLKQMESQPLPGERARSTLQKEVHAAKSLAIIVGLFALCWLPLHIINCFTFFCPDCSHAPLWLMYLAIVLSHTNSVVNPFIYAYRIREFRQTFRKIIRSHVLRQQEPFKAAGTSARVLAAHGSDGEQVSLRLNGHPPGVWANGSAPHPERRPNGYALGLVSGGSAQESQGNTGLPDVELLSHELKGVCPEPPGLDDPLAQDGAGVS

Regarding `N=C(N)NC(=O)c1nc(Cl)c(NCc2cccnc2)nc1N`, the results for the Activity (at Adenosine receptor A2a [1]; in [2]) were 71% and 46%, respectively.
The matching figures for `NC(N)=NC(=O)c1nc(Cl)c(NCCCc2ccccc2)nc1N`: 60% and 9%.
The matching figures for `NC(N)=NC(=O)c1nc(Cl)c(NC2Cc3ccccc3C2)nc1N`: 68% and 6.6%.
Usually IC50 stands for the midpoint of a concentration-inhibition curve. Higher therefore signals weaker potency. For `N=C(N)NC(=O)c1nc(Cl)c(N2CCCCCC2)nc1N` [N,N-HEXAMETHYLENEAMILORIDE], the TIME turned out to be 0.467 h on Adenosine receptor A2a [3] and 0.0233 h in [6]. Further, in the assay on HEK293, the Ratio IC50 is 19. In addition, the results for the fold change (FC) (in assay [4]; at Adenosine receptor A2a [7]) were 1.9 and 2.2, respectively. In addition, the values for the IC50 at Adenosine receptor A2a [5] and on Adenosine A2 receptor were 5.1 µM and 0.27 µM, respectively. The figures for the Activity (at Adenosine receptor A2a [1]; in [2]) were 30% and 1.8%, respectively.
Regarding `N=C(N)NC(=O)c1nc(Cl)c(N)nc1N`, the Activity on Adenosine receptor A2a [1] was 71%; in assay [2] it was 11%.
Consider `CCOC(=O)CCNc1nc(N)c(C(=O)NC(=N)N)nc1Cl`, for which the Activity at Adenosine receptor A2a [1] was determined as 87%; in assay [2], 48%.
Take `N=C(N)NC(=O)c1nc(Cl)c(NCCS(=O)(=O)Cc2ccccc2)nc1N`: the values for the Activity (on Adenosine receptor A2a [1]; in [2]) were 82% and 18%, respectively.
Consider `COc1ccc(CCNc2nc(N)c(C(=O)N=C(N)N)nc2Cl)cc1.Cl`, for which the TIME on Adenosine receptor A2a [3] is 0.733 h; in assay [6] it was 0.0333 h. For the same molecule, in the assay on HEK293, the Ratio IC50 amounted to 37. For the same molecule, the fold change (FC) in assay [4] came to 1.3; on Adenosine receptor A2a [7] it was 1.5. Moreover, the 50% inhibitory concentration (IC50) on Adenosine receptor A2a [5] amounted to 4.4 µM; on Adenosine A2 receptor, 0.12 µM. Also, the Activity on Adenosine receptor A2a [1] was 31%; in assay [2] it was -0.4%.
In the case of `COc1ccc(CCNc2nc(N)c(C(=O)N=C(N)N)nc2Cl)cc1OC`, the Activity at Adenosine receptor A2a [1] is 51%; in assay [2], 1.8%.
On the same counts, the results for `Cc1ccc(CCNc2nc(N)c(C(=O)N=C(N)N)nc2Cl)cc1` are 50% and 2.1%.
On the same counts, the results for `NC(N)=NC(=O)c1nc(Cl)c(NCCc2ccc([N+](=O)[O-])cc2)nc1N` are 68% and 5.8%.
For `NC(N)=NC(=O)c1nc(Cl)c(NCCc2ccc(Cl)c(Cl)c2)nc1N`, the Activity on Adenosine receptor A2a [1] is 82%; in assay [2], 11%.
On the same counts, the results for `NC(N)=NC(=O)c1nc(Cl)c(NCCc2ccc(OCc3ccccc3)cc2)nc1N` are 75% and 4%.
`Cl.NC(N)=NC(=O)c1nc(Cl)c(NCCc2ccc3c(c2)OCO3)nc1N`: the TIME turned out to be 1.02 h on Adenosine receptor A2a [3] and 0.02 h in [6]. Besides, the Ratio IC50 in the assay with HEK293 came out at 80. Besides, the fold change (FC) in [4] is 2.3. Also, the concentration for half-maximal inhibition (IC50) is 5.6 µM on Adenosine receptor A2a [5] and 0.07 µM at Adenosine A2 receptor. The Activity was 35% on Adenosine receptor A2a [1] and 1% in assay [2].
As to `COc1cccc(CCNc2nc(N)c(C(=O)N=C(N)N)nc2Cl)c1.Cl`, the TIME on Adenosine receptor A2a [3] was 0.7 h; in assay [6], 0.0133 h. For the same molecule, the Ratio IC50 with HEK293 amounted to 32. The fold change (FC) in [4] came out at 3.4; on Adenosine receptor A2a [7], 1.5. Also, the IC50 on Adenosine receptor A2a [5] worked out at 8.1 µM; at Adenosine A2 receptor, 0.25 µM. Besides, the Activity is 41% on Adenosine receptor A2a [1] and 5.4% in [2].
With `NC(N)=NC(=O)c1nc(Cl)c(NCCc2ccc(O)cc2)nc1N`, the Activity on Adenosine receptor A2a [1] stood at 72%; in [2], 9.5%.
As for `N=C(N)NC(=O)c1nc(Cl)c(NCc2ccccc2)nc1N`, the Activity is 77% on Adenosine receptor A2a [1] and 21% in assay [2].
The matching figures for `N=C(N)NC(=O)c1nc(Cl)c(NCCC(=O)O)nc1N`: 96% and 70%.
`N=C(N)NC(=O)c1nc(Cl)c(NCCSCc2ccccc2)nc1N`: the Activity on Adenosine receptor A2a [1] stood at 84%; in [2], 35%.
For `N=C(N)NC(=O)c1nc(Cl)c(NCCc2nnn[nH]2)nc1N`, the Activity on Adenosine receptor A2a [1] is 99%; in assay [2], 101%.
Turning to `N=C(N)NC(=O)c1nc(Cl)c(NCc2ccc(F)cc2)nc1N`, the Activity at Adenosine receptor A2a [1] amounted to 96%; in [2], 48%.
With `CCOc1ccc(CCNc2nc(N)c(C(=O)N=C(N)N)nc2Cl)cc1.O=C(O)C(F)(F)F`, the TIME on Adenosine receptor A2a [3] was determined as 0.667 h; in [6], 0.0217 h. Moreover, the Ratio IC50 with HEK293 came out at 76. In addition, the values for the fold change (FC) (in assay [4]; on Adenosine receptor A2a [7]) were 2.1 and 1.5, respectively. The IC50 on Adenosine receptor A2a [5] was 3.4 µM; at Adenosine A2 receptor, 0.05 µM. For the same molecule, the Activity on Adenosine receptor A2a [1] was determined as 27%; in [2] it was 3.5%.
With `CCN(CC)CCNc1nc(N)c(C(=O)NC(=N)N)nc1Cl`, the Activity at Adenosine receptor A2a [1] stood at 85%; in assay [2], 53%.
On the same counts, the results for `NC(N)=NC(=O)c1nc(Cl)c(NCCc2ccc(Cl)cc2)nc1N` are 92% and 32%.
For the molecule `N#CCCNc1nc(N)c(C(=O)NC(=N)N)nc1Cl`, the Activity on Adenosine receptor A2a [1] came out at 65%; in [2], 17%.
The matching figures for `NC(N)=NC(=O)c1nc(Cl)c(NCCc2ccc(Br)cc2)nc1N`: 67% and 4.8%.
As for `CCCCOc1ccc(CCNc2nc(N)c(C(=O)N=C(N)N)nc2Cl)cc1`, the results for the Activity (at Adenosine receptor A2a [1]; in assay [2]) were 66% and 3.4%, respectively.
Consider `N=C(N)NC(=O)c1nc(Cl)c(NCc2ccncc2)nc1N`, for which the Activity at Adenosine receptor A2a [1] is 87%; in [2], 73%.
As for `C=CCOc1ccc(CCNc2nc(N)c(C(=O)N=C(N)N)nc2Cl)cc1`, the Activity worked out at 43% at Adenosine receptor A2a [1] and 2.2% in assay [2].
The matching figures for `NC(N)=NC(=O)c1nc(Cl)c(NCCc2ccc(OC(F)(F)F)cc2)nc1N`: 63% and 5.2%.
With `Cc1ccc(S(=O)(=O)NCCNc2nc(N)c(C(=O)NC(=N)N)nc2Cl)cc1`, the Activity came out at 85% on Adenosine receptor A2a [1] and 32% in [2].
In the case of `N=C(N)NC(=O)c1nc(Cl)c(NCCNCc2ccccc2)nc1N`, the Activity at Adenosine receptor A2a [1] stood at 90%; in [2], 65%.
On the same counts, the results for `N=C(N)NC(=O)c1nc(Cl)c(NCCc2ccccc2)nc1N` are 54% and 1.1%.
The matching figures for `N=C(N)NC(=O)c1nc(Cl)c(NCC(=O)O)nc1N`: 88% and 111%.
